B1: NELF-E aptamer (parent)
chain: CCCAACGACUGCCGAGCGAGAUUACGCUUGAGCGCCCCACUGAGGAUGCCCACGGGCGAUUGGGGCACGG

Variants of: B1
Assay: HiTS-RAP
Details: with NELF-E (Drosophila)
In short: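 Kd came from weighted Hill fits to the first binding curve, with intensities normalised to sequencing intensity and averaged per sequence, keeping only fits whose variance was below 1,000,000. That curve was imaged on an Illumina GAIIx flowcell, where sequenced aptamer DNA templates with a T7 promoter and ter site had been transcribed in situ by T7 RNA polymerase and halted by GST-Tus (30 minutes, 37°C). Before each image, clusters equilibrated for 30 minutes at room temperature with NELF-E-mOrange at 0.064 to 1000 nM in HEPES binding buffer.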

Variant	Kd [nM]
C6U G42A	52.7
C6U G26A	4.04
A8G G11U	6.74
A8G G11A	6.3
A8U C33U	6.3
A8U C38U	8.93
A8G C12G	5.74
A8G C12U	5.09
G7A U22G	7
A8C C13G	6.73
A8G C17U	4.94
A8G C17G	5.53
A8U G16A	6.74
A8U G16U	7.54
A8U A24G	6.05
A8G G30U	4.7
A8G G30A	4.89
C6U C9U	5.38
C6U C9G	6.57
G7U G48A	12
C6U C25G	7.85
G7A A24G	6.73
A8C U10G	6.49
G7U C51U	7.54

Variant	Kd [nM]
A8G C57U	6
A8G A21G	6.28
A8G A21U	5.17
C6G U61G	7
C6G U61A	38.7
C6G U61C	74.8
G7U C9U	6.52
G7U C9G	6.28
A8G U10C	5.52
A8G U10G	5.44
A8G U10A	5.37
G7U G44U	16.7
A8G G58U	20.1
G7U C38U	8.98
G7U A8C	7.45
G7U A8G	5.66
G7U A8U	6.38
A8G U23C	4.62
A8G U23G	5.8
C6U U10G	5.57
A8U G18U	5.91
A8U G18A	5.68
G7C	6.43
G7A	5.61

Variant	Kd [nM]
G7U	5.55
G7U C13G	5.83
G7U C13A	6.82
G7U C13U	5.75
G7U A43U	84.5
G7U A43G	58
G7U C36U	7.87
A8G A59U	57.1
A8G A59G	89.2
C6U G34A	6.54
G7A U10G	5.66
A8G C33U	5.16
G7U G30U	7.92
G7U G30A	6.35
A8G C13U	4.41
A8G C13A	6.62
A8G C13G	5.95
A8G A19G	5.51
A8G A19U	5.53
G7U G64A	8.36
G7U G64U	7.33
A8G C37U	10.1
A8G A43U	63.6
A8G A43G	23.7

Variant	Kd [nM]
A8U A59G	47.2
A8U G30A	5.46
A8G G48A	11.7
G7U C40U	80.4
G7A U41G	6.05
C6U	5.29
A8U C40G	8.55
C6U G7U	6.71
G7U U10G	5.68
G7U U10C	5.96
G7U U10A	7.85
A8G C53U	4.94
A8U C50U	10.4
C6U U23G	6.14
A8G G34A	4.84
A8G A15U	5.54
A8G A15G	6.29
A8U A39U	28.6
G7U U41G	6.05
G7U U41C	91.2
G7U U41A	64.3
A8U	5.54
A8G	5.44
A8C	6.72

Variant	Kd [nM]
A8U A52U	17.4
A8U A52G	5.67
G7U A31G	7.34
G7U A31U	5.33
A8G G44A	39.3
A8U G26A	4.2
A8U C17G	6.07
A8U C17U	5.13
A8G C9U	5.53
A8G C9A	7.04
A8G C9G	5.53
G7U A46G	56
G7U A52G	4.13
G7U A52U	19.3
A8G U22C	5.08
A8G U22G	5.75
A8U C13A	7.3
A8U C13U	4.96
A8U C13G	6.33
A8U G54A	11.3
A8U G44U	25.7
C6U C13G	5.6
C6U C13U	5.09
A8G U47G	7.16

Variant	Kd [nM]
A8G U47A	10.9
G7U U60C	10.9
A8U C66U	5.31
G7U G42A	59
G7U G42U	17.4
C6U A59G	69.1
C6U U41A	82.3
C6U U41G	5.16
C6U U41C	81.8
G7U G32A	4.74
G7U U61C	79
G7U U61A	39.5
A8U C27U	4.24
C6U A31G	8.72
A8C U29G	8.24
A8G A46G	17.8
C6U A24G	5.94
G7U C66U	6.12
C6U G54A	14.5
C6U A15U	6.25
A8G G55U	7.12
A8G G55A	10
A8U C35U	12.5
C6U G55A	7.75

Variant	Kd [nM]
G7A A19U	8.57
A8G C25U	5.14
C6U G11U	6.12
C6U G11A	5.43
G7U C35A	8.62
G7U C35U	8.9
G7U C50U	9.77
A8U A19U	6.78
A8U A19G	6.26
A8G C51U	6.89
C6U A8U	7.13
C6U A8G	6.02
A8U G20U	6.62
C6U A52U	23.1
G7A G14U	6.75
A8G U28C	7.19
A8G U28G	6.24
A8G U28A	4.13
A8U G42A	71.2
A8G G64A	7.44
A8U A15U	7.15
A8U A15G	5.78
A8G U41G	6.37

Source: the RNAGym collection of RNA variant scans (doi:10.1038/nmeth.2970)
